Screening results from PubChem.
DAGLB inhibitor = DAGLB lipase inhibitors, primary screen, biochemical, fluorescence, HTS; Diacylglycerol lipase-beta (Homo sapiens), Q8NCG7; HEK293T DAGLB membrane lysate, EnzChek fluorogenic substrate; inhibition, % at 5.17 µM; 340,000 tested, 0.059% active; AID 504411, 2011; in the data active = inhibition above about 34%;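 note: 0% = enzyme with vehicle and 100% = wells lacking enzyme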
NR2E3 ag-1 = inhibitors of NR2E3-RetCOR corepressor binding, primary screen, NR2E3 agonist project, biochemical, TR-FRET, GST-NR2E3, biotin-RetCOR; Photoreceptor-specific nuclear receptor (Homo sapiens), Q9Y5X4; 1536-well; inhibition of corepressor binding, % at 4.78 µM; 320,000 tested, 0.12% active; AID 2300, 2010;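 active = percent inhibition above the cutoff of mean plus 3 SD of all tested compounds, set per screening campaign, cut at about 20% in these data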;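 note: 0% = DMSO wells and 100% = biotin wells as full block of FRET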
Target sequence (Q9Y5X4 whole entry, looked up): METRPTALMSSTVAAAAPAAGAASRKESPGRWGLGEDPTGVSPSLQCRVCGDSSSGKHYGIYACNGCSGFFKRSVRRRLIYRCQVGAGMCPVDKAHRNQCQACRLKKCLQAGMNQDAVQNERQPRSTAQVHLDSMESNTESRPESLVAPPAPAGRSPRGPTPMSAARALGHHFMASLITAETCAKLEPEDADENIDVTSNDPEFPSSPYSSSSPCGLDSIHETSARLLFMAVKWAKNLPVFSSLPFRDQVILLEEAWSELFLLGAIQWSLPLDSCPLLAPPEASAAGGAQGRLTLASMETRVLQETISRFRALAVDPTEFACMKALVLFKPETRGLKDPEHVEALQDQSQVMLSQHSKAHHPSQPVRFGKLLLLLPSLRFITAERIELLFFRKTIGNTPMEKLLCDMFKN
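Assay system: NR2E3–RetCOR corepressor complex. Quantity: 1.35 nM GST-NR2E3. Buffer or medium: pH 7.5 Tris-based buffer. Reagent: biotinylated RetCOR corepressor at 7 nM final. Schedule: 5 h at 4 °C. Detection: TR-FRET, emission read at 617 and 671 nm. Replicates: one well per compound, singlicate testing.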
core dimer inh = inhibitors of HCV core protein dimerization, primary screen, biochemical, TR-FRET, high-throughput; TR-FRET GST/Flag-core106 dimerization, 1536-well; inhibition, % at 5 µM; 300,000 tested, 0.33% active; AID 1899, 2009;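 active = inhibition above the mean of all tested compounds plus 3 SD, set per screening campaign, cut at about 45% in these data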
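System: GST-tagged and Flag-tagged HCV core protein residues 1-106 / Input: core106 proteins, GST 13.5 nM and Flag 17 nM / Buffer or medium: KF-containing HEPES buffer, pH 7.45, DTT, CHAPS, BSA / Probe or stimulus: Eu-anti-GST and XL665-anti-Flag labelled anti-tag antibodies / Schedule: 4 h, 22.5 °C incubation / Technique: TR-FRET 671 and 617 nm emission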
Vif inh = HIV Vif self-association inhibitors, primary screen, imaging, HEK293T, single point. 340,000 tested, 0.35% active. inhibition, % at 7.49 µM. AID 602346, 2012. HEK293T cells, Vif self-association by quenched fluorescence, 24 h; in the data active = inhibition above about 50%, passing the limit was not always enough
MT1-MMP act inh = blockers of MT1-MMP proenzyme processing, primary screen, HT1080 RFP-PRO-GFP cells, GFP/RFP fluorescence; Matrix metalloproteinase-14 (Homo sapiens), P50281; GFP/RFP ratio fluorescence, overnight; percent of plate control window, DMSO zero; GFP/RFP ratio change, % at 20 µM; 360,000 tested, 0.061% active;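 active = GFP/RFP ratio change of at least 30% with cell ATP level not reduced by more than half and red fluorescence within 50% of control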
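Material – HT1080 RFP-PRO-GFP cells · Control set – DMSO wells and RFP-L50D-GFP cells · Incubation – overnight cell settling, then overnight compound exposure, 37 °C, 5% CO2 · Compound dosing – single-point 20 µM compound, 1% DMSO · Read-out – GFP/RFP fluorescence ratio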
NR2E3 ag-2 = NR2E3 agonists in two-hybrid cells, primary screen, cell-based, luminescence, CHO-S, Gal4-NCOR/VP16-NR2E3. 360,000 tested, 0.35% active. luciferase. inhibition of corepressor binding, % at 3.98 µM. Photoreceptor-specific nuclear receptor (Homo sapiens), Q9Y5X4;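 active = inhibition above the mean of all tested compounds plus 3 SD, cut at about 70% in these data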;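 note: 0% = DMSO with NR2E3 transfected cells and 100% = cells lacking NR2E3 construct; higher means lower luciferase signal from less NR2E3 corepressor binding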
NR2E3 ag conf = NR2E3 agonist confirmation in cells, cell-based, luminescence, CHO-S two-hybrid. shares compounds with NR2E3 ag-2. CHO-S mammalian two-hybrid NR2E3-NCOR, luciferase luminescence. inhibition, % at 3.98 µM. 2,300 tested, 51% active. AID 624378, 2012;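 active = average inhibition above a cutoff equal to the mean inhibition of all tested compounds plus one SD, cut at about 70% in these data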;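 note: 0% = DMSO in NR2E3 cells and 100% = DMSO in cells lacking NR2E3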
VP16 counter = GAL4-VP16 reporter modulators, confirmation, counter-screen for NR2E3 agonist project, cell-based, luminescence, CHO-S, high throughput; inhibition, % at 3.98 µM; 2,300 tested, 29% active; CHO-S GAL4-VP16 luciferase reporter; shares compounds with NR2E3 ag-2;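 active = mean inhibition above a cutoff equal to the average over all tested compounds plus one standard deviation, cut at about 70% in these data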;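 note: luciferase from a UAS reporter driven by GAL4-VP16 transactivation; 0% = DMSO with VP16-transfected cells and 100% = DMSO with cells lacking VP16; higher means less reporter light so more repression of VP16 activity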
Active calls of the source: *; x = no result shown. The list is not random: actives were taken first. Their share in the collection is about 1.1%.

SMILES | DAGLB inhibitor | NR2E3 ag-1 | core dimer inh | Vif inh | MT1-MMP act inh | NR2E3 ag-2 | NR2E3 ag conf | VP16 counter
Cn1cc([N+](=O)[O-])c(C(=O)Nc2nc(-c3ccc(Cl)cc3)cs2)n1 | 0 | 2 | 3 | 7 | -25 | 71* | 47 | 0
CC1(C(=O)Nc2ccc3c(c2)OCO3)CCN1C(=O)Cc1ccc(-c2ccccc2)cc1 (stereo unspecified) | x | x | x | -13 | 3 | 94* | 97* | 84*
Cc1ccc(CCNC(=O)C(C)n2nc(C)c3c(C)n(-c4ccccc4)nc3c2=O)cc1 (stereo unspecified) | 0 | -1 | -4 | 0 | 3 | -4 | x | x
COc1ccc2nc(/N=C/c3c(C)[nH]n(-c4ccc(C)cc4)c3=O)sc2c1 | 1 | 0 | -1 | -1 | 0 | -23 | x | x
CCOC(=O)c1c(C)[nH]c(C)c1C(=O)COC(=O)c1ccc(Cl)c(S(=O)(=O)NCc2ccccc2)c1 | -3 | -1 | 10 | 7 | 1 | 22 | x | x
COc1cccc(OCCn2cc(C(C)=O)c3ccccc32)c1 | -1 | 5 | 0 | -16 | 5 | 65 | 80* | 64
COc1cnc(-c2ccccn2)nc1Sc1ccccc1Cl | 2 | -5 | 1 | -32 | 8 | 91* | 90* | 25
CSc1nc(N2CCOCC2)c2c(c1C#N)CC(C)(C)OC2 | -3 | 1 | 0 | 2 | 3 | -16 | x | x
CCn1nc(C)c(CNC(=O)c2ccc(OC3CCN(Cc4ccccn4)CC3)cc2)c1C | 1 | x | x | -36 | 9 | 79* | 57 | 60
CC(=O)c1cccc(NC(=S)NC(=O)c2ccccc2)c1 | -5 | 1 | 0 | -3 | 1 | -64 | x | x
COc1ccc(CCNC(=O)c2cc3ccc(Cl)cc3nc2N)cc1 | x | x | x | x | -2 | 90* | 90* | 77*
CC1(C)CC(=O)C=C(c2n[nH]nc2-c2ccc(F)c(F)c2)C1 | -1 | x | x | -3 | -3 | -5 | x | x
Cc1ccc(NCC(O)C(O)C(O)CO)cc1C (stereo unspecified) | -4 | 0 | 0 | -2 | -1 | -6 | x | x
O=S(=O)(c1cccc(NC(=S)N2CCN(c3cccc(Cl)c3)CC2)c1)C(F)F | 2 | 5 | 8 | -7 | 22 | 54 | 80* | 69
COc1ccc(N2CCN(C(=O)CSc3nnc4n3C(C)(C)Cc3ccccc3-4)CC2)cc1 | 1 | 0 | 4 | 1 | -2 | 4 | x | x
COc1cccc(C2C(C(=O)c3ccc(C)o3)=C(O)C(=O)N2c2cc(C)on2)c1 (stereo unspecified) | -1 | 12 | 5 | 2 | 1 | -42 | x | x
N#C/C(=N\Nc1cccc(C(F)(F)F)c1)C(=O)c1csc(-c2cccnc2)n1 | 17 | -1 | 3 | -10 | 19 | 77* | 94* | 77*
Cc1cc(OCc2cc(C(=O)N3CCN(C)C(=O)[C@@H]3C)no2)cc(C)c1Cl | -1 | -1 | -2 | -3 | -3 | 48 | 47 | 20
S=C(Nc1ccc(Br)cc1)Nc1ccc2c(c1)OCCO2 | -2 | 2 | -17 | 17 | 4 | 50 | -85 | -79
O=C(NC(C(=O)N/N=C/c1ccncc1)c1n[nH]c(=O)c2ccccc12)c1ccccc1 (stereo unspecified) | 15 | 3 | -3 | -8 | 1 | 22 | x | x
Cc1cc(Nc2cccc(Cl)c2)nc(NCc2ccccc2)n1 | 2 | 2 | -11 | -1 | -1 | 93* | 96* | 76*
CC(=O)Nc1ccc(NC(=O)c2ccc(N(C)S(=O)(=O)c3ccc(C)cc3)cc2)cc1 | -1 | -2 | -9 | 5 | -5 | -1 | x | x
C=C[C@]1(C)C=C2C(=O)[C@@]3(O)OC(=O)[C@@]4(CCCC(C)(C)[C@H]34)[C@@]2(O)CC1 | x | x | x | 13 | -9 | 92* | 91* | 63
N#C/C(=N\Nc1ccc(Cl)c(Cl)c1)C(=O)C1CC1 | x | 7 | 3 | -18 | -1 | 80* | 100* | 55
COc1cc2nc(=S)n3[nH]c(CCn4nc(C)cc4C)nc3c2cc1OC | -1 | -1 | -1 | 7 | 6 | 85* | 9 | -14
SMILES | DAGLB inhibitor | NR2E3 ag-1 | core dimer inh | Vif inh | MT1-MMP act inh | NR2E3 ag-2 | NR2E3 ag conf | VP16 counter
Cc1cccc(-n2ncc3c(N(C)C4CCCCC4)ncnc32)c1 | -15 | -1 | 14 | 1 | -5 | 73* | 46 | 44
COc1ccc(C(=O)NCc2nnc(SCC(=O)Nc3cc(OC)ccc3OC)o2)cc1 | -1 | -1 | -11 | 0 | -2 | -6 | x | x
CC[n+]1c(/C=C2\Sc3ccccc3N2C)ccc2cccc(C)c21 | -45 | x | x | x | -53 | 86* | 100* | 81*
COc1ccc(/C=N/N=C2\CC3CCC2(C)C3(C)C)cc1O (stereo unspecified) | -4 | -2 | -2 | -6 | -2 | 74* | -3 | 2
COC(=O)c1cn(CC(=O)Nc2ccc(F)cc2)c2ccccc12 | -8 | -1 | -8 | 3 | 5 | 11 | x | x
O=S(=O)(Nc1cccc2ncccc12)c1cccs1 | -2 | 3 | 5 | 17 | -25 | 97* | 48 | 24
Cc1ccc(S(=O)(=O)Nc2ccc3ccccc3c2[N+](=O)[O-])cc1 | 18 | x | x | -5 | -3 | 47 | x | x
CCN(CC)c1ccc(N=Nc2ncn[nH]2)cc1 | x | -5 | -13 | 3 | 28 | -114 | x | x
COc1ccccc1C(C)NCC(=O)NC(=O)NCc1ccco1 (stereo unspecified) | 3 | -2 | 7 | 6 | -6 | -11 | x | x
Cc1ccc(CN2CCN(Cc3cn[nH]c3-c3cccc(F)c3)CC2CCO)o1 (stereo unspecified) | -1 | -1 | 3 | -9 | 3 | -30 | x | x
COc1ccc(-n2ncc3c(N(C)C4CCCCC4)ncnc32)cc1 | -10 | 9 | 2 | 5 | 0 | 79* | 60 | 38
S=c1[nH]cnc2scc(-c3ccc(Br)cc3)c12 | -1 | 1 | 6 | -33 | 6 | 81* | -7 | 11
CC1(C(=O)Nc2ccccc2)CCN1C(=O)Cc1ccc(-c2ccccc2)cc1 (stereo unspecified) | x | x | x | -13 | -4 | 53 | 46 | 33
CC1=C(C(=O)NC2CCCc3c2cnn3-c2ccc(F)cc2F)OCCO1 (stereo unspecified) | -3 | 3 | 7 | -2 | 7 | 66 | 28 | 33
CC(C)CCNC(=O)C(c1ccco1)N(Cc1ccccc1)C(=O)c1snc(C(N)=O)c1N (stereo unspecified) | 3 | 1 | -3 | -1 | -5 | 12 | x | x
